In ChEMBL document CHEMBL4184143 (J Med Chem, 2017):
Calls of active or inactive are those of the source. The calls are words filed in the database; no cut-off is given here.

What was measured:
[1] = test system: Mus musculus; experiment: Toxicity in SCID mouse implanted with human MDA-MB-231 cells assessed as weight loss at 40 mg/kg, po qd measured 2 to 3 times weekly during treatment and weekly post dose; format: organism-based; conditions: in vivo
Procedure, shortened: (§1)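 At ~100 mm3, mice were randomized to treatment or vehicle control. Tumors were measured by electronic calipers. Animals were checked daily for signs of toxicity and weighed 2–3 times weekly on treatment, then at least weekly afterwards.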

[2] = AUC (0 to t) in Sprague-Dawley rat at 25 mg/kg, po by LC/MS method; format: ADME, organism-based; conditions: in vivo
Procedure, shortened: (§2)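 Sprague Dawley rats were dosed iv at 5 mg/kg or orally at 25 mg/kg, with compound dissolved in 20% (v/v) PCP/70% (v/v) PBS vehicle. Blood was drawn by catheter at 0, 5, 15, 30 min and 1, 2, 4, 6, 8, 24 h and spun to plasma, which was stored at −80 °C. Plasma drug was quantified by a validated LC–MS/MS method, and parameters were derived noncompartmentally.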

[3] = AUC (0 to t) in Sprague-Dawley rat at 5 mg/kg, iv by LC/MS method; format: ADME, organism-based; conditions: in vivo; procedure, shortened: as §2
[4] = Volume of distribution at steady state in Sprague-Dawley rat at 5 mg/kg, iv by LC/MS method; format: ADME, organism-based; conditions: in vivo, read-out: Vdss
[5] = AUC (0 to t) in SCID mouse at 5 mg/kg, iv by LC/MS method; format: ADME, organism-based; conditions: in vivo
Procedure, shortened: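 Mouse plasma samples were stored at −80 °C. Drug levels were quantified by a validated LC–MS/MS method, and pharmacokinetic parameters were calculated by noncompartmental analysis.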

[6] = test system: Mus musculus; experiment: Volume of distribution at steady state in SCID mouse at 5 mg/kg, iv by LC/MS method; format: ADME, organism-based; conditions: in vivo
[7] = Cmax in SCID mouse at 25 mg/kg, po by LC/MS method; format: ADME, organism-based; parameters: dose 25 mg/kg, route oral; conditions: in vivo
[8] = Half life in Sprague-Dawley rat liver microsomes at 1 uM by LC/MS method; format: ADME, microsome
[9] = Half life in human liver microsomes at 1 uM by LC/MS method; format: ADME, microsome
[10] = Aqueous solubility of the compound in 5% DMSO/10% cremophor/85% saline; format: physicochemical; conditions: buffer
[11] = molecular target: T1, Bromodomain-containing protein 2 (Homo sapiens, UniProt P25440); experiment: Binding affinity to human partial length BRD2 bromodomain 2 isoform 1 (349 to 460 residues) expressed in bacterial expression system by BROMOscan assay
T1 sequence (P25440 whole entry, the tested form may be a part, canonical isoform): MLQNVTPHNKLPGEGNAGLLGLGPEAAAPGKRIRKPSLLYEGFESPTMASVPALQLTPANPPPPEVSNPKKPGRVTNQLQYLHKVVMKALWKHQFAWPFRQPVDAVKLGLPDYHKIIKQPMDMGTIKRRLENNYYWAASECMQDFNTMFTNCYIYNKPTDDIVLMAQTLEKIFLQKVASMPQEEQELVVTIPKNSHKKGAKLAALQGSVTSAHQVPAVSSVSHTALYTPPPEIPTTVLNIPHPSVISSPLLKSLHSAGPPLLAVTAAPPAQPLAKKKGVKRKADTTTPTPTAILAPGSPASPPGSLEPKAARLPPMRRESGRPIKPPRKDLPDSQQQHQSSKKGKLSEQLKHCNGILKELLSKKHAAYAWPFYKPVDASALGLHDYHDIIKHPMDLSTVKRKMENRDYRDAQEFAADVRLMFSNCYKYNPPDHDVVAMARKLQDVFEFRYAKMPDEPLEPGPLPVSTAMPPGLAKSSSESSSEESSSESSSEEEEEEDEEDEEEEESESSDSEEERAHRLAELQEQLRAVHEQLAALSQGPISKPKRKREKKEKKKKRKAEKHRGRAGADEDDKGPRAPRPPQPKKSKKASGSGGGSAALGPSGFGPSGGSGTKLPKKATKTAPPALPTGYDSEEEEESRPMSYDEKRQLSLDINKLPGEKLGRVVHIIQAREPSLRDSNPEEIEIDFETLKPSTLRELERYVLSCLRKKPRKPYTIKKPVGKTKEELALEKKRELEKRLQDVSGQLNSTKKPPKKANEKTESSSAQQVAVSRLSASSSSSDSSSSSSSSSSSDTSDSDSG

[12] = molecular target: T1, Bromodomain-containing protein 2; experiment: Binding affinity to human partial length BRD2 bromodomain 1/2 isoform 1 (K71 to D455 residues) by BROMOscan assay
[13] = molecular target: T2, Bromodomain-containing protein 3 (Homo sapiens, UniProt Q15059); experiment: Binding affinity to human partial length BRD3 bromodomain 1 (P24 to E144 residues) expressed in bacterial expression system by BROMOscan assay
T2 sequence (Q15059 whole entry, the tested form may be a part): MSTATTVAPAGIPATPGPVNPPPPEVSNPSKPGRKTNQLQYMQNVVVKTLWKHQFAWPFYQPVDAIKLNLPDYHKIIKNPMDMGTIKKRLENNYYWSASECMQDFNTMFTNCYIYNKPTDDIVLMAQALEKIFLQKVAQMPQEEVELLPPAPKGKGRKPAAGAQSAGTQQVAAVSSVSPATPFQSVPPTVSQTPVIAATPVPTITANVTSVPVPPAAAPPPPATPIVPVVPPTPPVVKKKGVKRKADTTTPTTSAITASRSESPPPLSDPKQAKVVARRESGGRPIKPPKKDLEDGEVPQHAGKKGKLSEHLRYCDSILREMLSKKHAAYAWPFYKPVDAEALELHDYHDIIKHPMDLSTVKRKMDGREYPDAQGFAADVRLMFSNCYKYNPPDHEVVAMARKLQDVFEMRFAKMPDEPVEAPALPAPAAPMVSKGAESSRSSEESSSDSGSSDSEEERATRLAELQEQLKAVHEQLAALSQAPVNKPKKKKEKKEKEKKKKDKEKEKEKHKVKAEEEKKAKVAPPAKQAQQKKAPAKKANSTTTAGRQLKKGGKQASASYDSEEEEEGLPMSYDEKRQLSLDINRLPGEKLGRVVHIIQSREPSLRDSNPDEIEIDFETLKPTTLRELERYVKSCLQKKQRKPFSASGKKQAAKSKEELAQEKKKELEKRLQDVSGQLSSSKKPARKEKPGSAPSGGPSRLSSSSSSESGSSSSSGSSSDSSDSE

[14] = molecular target: T2, Bromodomain-containing protein 3; experiment: Binding affinity to human partial length BRD3 bromodomain 1/2 (P24 to P416 residues) expressed in bacterial expression system by BROMOscan assay
[15] = molecular target: Bromodomain-containing protein 4 (Homo sapiens, UniProt O60885); experiment: Binding affinity to human partial length BRD4 bromodomain 1/2 long isoform (N44 to E460 residues) expressed in bacterial expression system by BROMOscan assay
[16] = molecular target: ATPase family AAA domain-containing protein 2 (Homo sapiens, UniProt Q6PL18); experiment: Binding affinity to human partial length ATAD2A (Q981 to R1108 residues) expressed in bacterial expression system by BROMOscan assay
[17] = molecular target: ATPase family AAA domain-containing protein 2B (Homo sapiens, UniProt Q9ULI0); experiment: Binding affinity to human partial length ATAD2B (Q955 to R1082 residues) expressed in bacterial expression system by BROMOscan assay
[18] = molecular target: Bromodomain-containing protein 9 (Homo sapiens, UniProt Q9H8M2); experiment: Binding affinity to human partial length BRD9 (R130 to V259 residues) expressed in bacterial expression system by BROMOscan assay
Bromodomain-containing protein 9, sequence (Q9H8M2 whole entry, the tested form may be a part): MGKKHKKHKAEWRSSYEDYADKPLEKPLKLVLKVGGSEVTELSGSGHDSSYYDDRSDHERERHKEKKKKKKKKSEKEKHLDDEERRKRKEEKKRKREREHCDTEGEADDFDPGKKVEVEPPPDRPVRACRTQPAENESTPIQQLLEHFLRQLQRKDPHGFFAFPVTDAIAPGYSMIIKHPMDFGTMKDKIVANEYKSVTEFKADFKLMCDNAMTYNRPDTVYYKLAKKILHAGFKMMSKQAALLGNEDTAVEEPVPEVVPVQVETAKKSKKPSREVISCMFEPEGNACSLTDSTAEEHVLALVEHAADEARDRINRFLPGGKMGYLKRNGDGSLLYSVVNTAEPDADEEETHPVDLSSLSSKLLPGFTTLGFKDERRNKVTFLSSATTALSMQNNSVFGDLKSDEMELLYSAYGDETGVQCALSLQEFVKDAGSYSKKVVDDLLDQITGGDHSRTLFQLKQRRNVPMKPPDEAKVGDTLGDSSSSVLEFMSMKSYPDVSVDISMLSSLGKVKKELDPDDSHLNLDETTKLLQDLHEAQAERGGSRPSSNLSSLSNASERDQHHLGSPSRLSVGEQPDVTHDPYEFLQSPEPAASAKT

[19] = molecular target: Bromodomain and PHD finger-containing protein 3 (Homo sapiens, UniProt Q9ULD4); experiment: Binding affinity to human partial length BRPF3 (E588 to G701 residues) expressed in bacterial expression system by BROMOscan assay
[20] = molecular target: Protein polybromo-1 (Homo sapiens, UniProt Q86U86); experiment: Binding affinity to human partial length PBRM1 bromodomain 5 (S645 to D766 residues) expressed in bacterial expression system by BROMOscan assay
Protein polybromo-1, sequence (Q86U86 whole entry, the tested form may be a part): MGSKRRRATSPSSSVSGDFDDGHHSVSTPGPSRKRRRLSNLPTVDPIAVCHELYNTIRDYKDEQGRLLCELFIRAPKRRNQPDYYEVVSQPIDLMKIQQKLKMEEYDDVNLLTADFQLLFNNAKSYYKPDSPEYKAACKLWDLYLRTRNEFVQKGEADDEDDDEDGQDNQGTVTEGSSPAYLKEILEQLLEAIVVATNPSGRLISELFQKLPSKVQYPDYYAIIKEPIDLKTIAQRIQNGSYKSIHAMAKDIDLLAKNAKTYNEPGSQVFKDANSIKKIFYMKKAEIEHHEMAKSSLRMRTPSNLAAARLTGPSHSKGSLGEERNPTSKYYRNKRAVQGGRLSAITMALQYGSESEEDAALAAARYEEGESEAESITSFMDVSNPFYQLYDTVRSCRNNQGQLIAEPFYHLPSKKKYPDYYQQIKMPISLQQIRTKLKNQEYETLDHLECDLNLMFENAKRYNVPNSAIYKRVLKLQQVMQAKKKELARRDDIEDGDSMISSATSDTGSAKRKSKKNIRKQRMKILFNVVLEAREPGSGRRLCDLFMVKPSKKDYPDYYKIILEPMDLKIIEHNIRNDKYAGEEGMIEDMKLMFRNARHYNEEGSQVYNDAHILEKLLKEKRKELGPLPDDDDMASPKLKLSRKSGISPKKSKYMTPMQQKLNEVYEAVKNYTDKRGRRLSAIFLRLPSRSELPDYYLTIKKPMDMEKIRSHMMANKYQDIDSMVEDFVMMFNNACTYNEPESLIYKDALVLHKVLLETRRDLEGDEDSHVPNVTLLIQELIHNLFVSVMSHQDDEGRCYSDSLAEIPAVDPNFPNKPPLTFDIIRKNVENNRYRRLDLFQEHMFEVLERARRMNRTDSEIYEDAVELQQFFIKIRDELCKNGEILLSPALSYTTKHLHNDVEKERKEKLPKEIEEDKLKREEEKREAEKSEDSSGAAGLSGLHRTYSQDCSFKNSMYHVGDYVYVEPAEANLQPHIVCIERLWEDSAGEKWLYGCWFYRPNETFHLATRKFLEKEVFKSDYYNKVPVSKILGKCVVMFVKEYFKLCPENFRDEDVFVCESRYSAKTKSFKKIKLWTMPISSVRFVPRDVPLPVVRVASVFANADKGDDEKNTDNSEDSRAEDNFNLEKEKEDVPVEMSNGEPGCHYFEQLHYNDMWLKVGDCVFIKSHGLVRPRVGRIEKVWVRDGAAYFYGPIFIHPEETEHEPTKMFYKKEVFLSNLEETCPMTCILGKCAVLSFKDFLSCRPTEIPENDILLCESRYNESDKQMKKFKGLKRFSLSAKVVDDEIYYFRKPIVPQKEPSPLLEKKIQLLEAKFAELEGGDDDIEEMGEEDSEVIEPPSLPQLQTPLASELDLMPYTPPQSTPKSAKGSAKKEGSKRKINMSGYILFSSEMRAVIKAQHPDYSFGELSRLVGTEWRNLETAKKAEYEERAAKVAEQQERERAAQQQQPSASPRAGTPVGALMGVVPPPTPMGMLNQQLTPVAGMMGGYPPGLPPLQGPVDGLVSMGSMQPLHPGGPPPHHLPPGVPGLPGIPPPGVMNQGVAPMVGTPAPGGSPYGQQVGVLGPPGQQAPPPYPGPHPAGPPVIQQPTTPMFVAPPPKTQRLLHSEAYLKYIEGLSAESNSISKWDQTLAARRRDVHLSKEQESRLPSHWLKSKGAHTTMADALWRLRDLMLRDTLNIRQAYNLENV

[21] = molecular target: SWI/SNF-related matrix-associated actin-dependent regulator of chromatin subfamily A member 2 (Homo sapiens, UniProt P51531); experiment: Binding affinity to human partial length SMARCA2 (S1377 to Q1486 residues) expressed in bacterial expression system by BROMOscan assay
[22] = molecular target: Transcription initiation factor TFIID subunit 1 (Homo sapiens, UniProt P21675); experiment: Binding affinity to human partial length TAF1 bromodomain 2 (D1521 to D1656 residues) expressed in bacterial expression system by BROMOscan assay
[23] = molecular target: Transcription intermediary factor 1-alpha (Homo sapiens, UniProt O15164); experiment: Binding affinity to human partial length TRIM24 expressed in bacterial expression system by BROMOscan assay
Transcription intermediary factor 1-alpha, sequence (O15164 whole entry, the tested form may be a part): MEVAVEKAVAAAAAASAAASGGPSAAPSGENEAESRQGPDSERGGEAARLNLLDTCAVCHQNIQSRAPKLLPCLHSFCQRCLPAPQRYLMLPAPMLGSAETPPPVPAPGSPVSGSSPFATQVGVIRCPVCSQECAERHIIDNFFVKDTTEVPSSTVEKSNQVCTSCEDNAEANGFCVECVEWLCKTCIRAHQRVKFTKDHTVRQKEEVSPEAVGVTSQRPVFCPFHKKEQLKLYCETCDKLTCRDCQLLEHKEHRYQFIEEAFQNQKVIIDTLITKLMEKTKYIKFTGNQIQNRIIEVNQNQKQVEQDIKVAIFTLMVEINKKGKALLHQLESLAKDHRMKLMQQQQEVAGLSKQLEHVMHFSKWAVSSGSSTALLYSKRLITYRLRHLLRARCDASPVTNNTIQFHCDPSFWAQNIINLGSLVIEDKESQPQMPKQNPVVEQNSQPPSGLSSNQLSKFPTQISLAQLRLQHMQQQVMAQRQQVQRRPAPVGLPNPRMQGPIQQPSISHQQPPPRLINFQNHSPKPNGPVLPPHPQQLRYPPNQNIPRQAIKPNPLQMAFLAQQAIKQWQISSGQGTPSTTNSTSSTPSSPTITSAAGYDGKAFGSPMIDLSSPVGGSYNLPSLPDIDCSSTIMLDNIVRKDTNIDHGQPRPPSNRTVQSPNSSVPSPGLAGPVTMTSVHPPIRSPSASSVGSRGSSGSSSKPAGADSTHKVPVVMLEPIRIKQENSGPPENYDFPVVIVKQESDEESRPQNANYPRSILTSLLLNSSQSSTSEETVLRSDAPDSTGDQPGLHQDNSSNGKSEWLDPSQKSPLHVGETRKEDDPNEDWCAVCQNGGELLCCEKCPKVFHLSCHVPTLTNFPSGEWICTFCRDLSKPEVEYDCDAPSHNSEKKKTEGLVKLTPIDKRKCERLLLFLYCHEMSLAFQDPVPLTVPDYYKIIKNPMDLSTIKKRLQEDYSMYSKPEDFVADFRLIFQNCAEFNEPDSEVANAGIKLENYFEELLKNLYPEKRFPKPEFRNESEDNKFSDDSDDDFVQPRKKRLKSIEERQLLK

[24] = molecular target: Bromodomain and WD repeat-containing protein 1 (Homo sapiens, UniProt Q9NSI6); experiment: Binding affinity to human partial length WDR9 bromodomain 2 (A1310 to E1430 residues) expressed in bacterial expression system by BROMOscan assay
[25] = molecular target: Bromodomain adjacent to zinc finger domain protein 2A (Homo sapiens, UniProt Q9UIF9); experiment: Binding affinity to human partial length BAZ2A (M1792 to L1905 residues) expressed in bacterial expression system by BROMOscan assay
[26] = test system: MV4-11; experiment: Antitumor activity against human MV4-11 cells xenografted in SCID mouse assessed as tumor growth inhibition at 50 mg/kg, po qd measured 2 to 3 times weekly during treatment and once weekly post dose; format: functional; conditions: MV4-11, po, read-out: TGI; procedure, shortened: as §1
[27] = test system: HCC1937; experiment: Cytotoxicity against human HCC1937 cells assessed as cell growth inhibition after 4 days by WST-8 assay; format: functional, cell-based; conditions: HCC1937, 96 h
Procedure, shortened: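 Breast cancer cells were seeded at 3,000 cells/well, treated with serially diluted compound in medium and cultured for 4 days. Growth was read by WST-8 (10% v/v final, 1–3 h) at 450 nm. Readings were normalized to DMSO-treated cells, and IC50 was obtained by nonlinear regression.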

[28] = test system: MDA-MB-231; experiment: Antitumor activity against human MDA-MB-231 cells xenografted in SCID mouse assessed as tumor growth inhibition at 40 mg/kg, po qd measured 2 to 3 times weekly during treatment and weekly post dose; format: functional, organism-based; procedure, shortened: as §1
[29] = test system: Mus musculus; experiment: Toxicity in SCID mouse implanted with human MDA-MB-231 cells at 40 mg/kg, po qd measured 2 to 3 times weekly during treatment and weekly post dose; format: organism-based; conditions: in vivo; procedure, shortened: as §1
[30] = test system: MV4-11; experiment: Inhibition of BET bromodomain in human MV4-11 cells assessed as downregulation of c-myc level after 1 hr by Western blot method; format: cell-based
Procedure, shortened: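 MV4;11 cells were treated with a range of compound concentrations for 1 h and lysed in RIPA buffer with protease inhibitors. Lysates were run on 4–20% SDS-PAGE, transferred to PVDF and probed for c-Myc with a specific antibody.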

## COc1cc2c(cc1-c1c(C)noc1C)[nH]c1nc(C)nc(-c3ccnc4ccccc34)c12
[1]
  Activity: Non-Toxic
[2]
  AUC(0-t): 29500 ng·h/mL
[3]
  AUC(0-t): 6340 ng·h/mL
[4]
  Vd: 2 L/kg
[5]
  AUC(0-t): 3690 ng·h/mL
[6]
  Vdss: 2.75 L/kg
[7]
  Cmax: 983 ng/mL
[8]
  t1/2: > 60 min
[9]
  t1/2: > 60 min
[10]
  solubility: Soluble
[11]
  Kd: 0.9 nM
[12]
  Kd: 1.1 nM
[13]
  Kd: 2 nM
[14]
  Kd: 0.73 nM
[15]
  Kd: 1.8 nM
[16]
  Kd: > 4 µM
[17]
  Kd: > 4 µM
[18]
  Kd: > 4 µM
[19]
  Kd: > 4 µM
[20]
  Kd: > 4 µM
[21]
  Kd: > 4 µM
[22]
  Kd: > 4 µM
[23]
  Kd: > 4 µM
[24]
  Kd: > 4 µM
[25]
  Kd: > 4 µM
[26]
  inhibition in vivo at 50 mg/kg: > 80%
[27]
  IC50: > 2000 nM
[28]
  TGI: Active
[29]
  Activity: Non-Toxic
[30]
  inhibition: Dose-dependent effect
